Source: ChEMBL document CHEMBL3124940, “Design, synthesis and biological evaluation of D-ring opened galantamine analogs as multifunctional anti-Alzheimer agents” (Eur J Med Chem, 2014)
Active and inactive are the calls of the source. The calls are words filed in the database; no cut-off is given here.

Assays:
Acetylcholinesterase = Acetylcholinesterase (Electrophorus electricus, UniProt O42275); assay: Inhibition of electric eel AChE using acetylthiocholine iodide as substrate preincubated for 5 mins followed by substrate addition measured after 5 mins by Ellman's method
Cholinesterase = Cholinesterase (Equus caballus, UniProt P81908); assay: Inhibition of equine serum BChE using butyrylthiocholine iodide as substrate preincubated for 5 mins followed by substrate addition measured after 5 mins by Ellman's method
In short: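 Ellman's method with equine serum BChE and butyrylthiocholine iodide; DTNB read-out at 412 nm, 25 °C. Phosphate buffer pH 8.0. At least five concentrations (normally 10^-4 to 10^-9 M), each in triplicate, to build the inhibition curve. Data are means of at least three determinations.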

[1] = Selectivity ratio of IC50 for electric eel AChE to IC50 for equine serum BChE
In short: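 AChE is electric eel Type VI-S with acetylthiocholine; BChE is equine serum with butyrylthiocholine. At least five concentrations, each in triplicate. Ratio = IC50(AChE)/IC50(BChE).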

[2] = biological target: Amyloid-beta precursor protein (Homo sapiens) (UniProt P05067); assay: Inhibition of amyloid beta (1 to 42) aggregation (unknown origin) at 5 uM after 1 hr by thioflavin T fluorescence assay
In short: (§1)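 Aβ42 stock (200 µM in DMSO) centrifuged 12,000 rpm for 10 min; supernatant used. Compound (2 µL of 0.2–4.0 mM DMSO stock) and 2 µL Aβ42 stock added to 76 µL PBS pH 7.4, incubated 1 h at room temperature. 80 µL of 5 µM ThT in 50 mM glycine-NaOH pH 8.5 then added; fluorescence read at excitation 430 nm, emission 488 nm.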

[3] = biological target: Amyloid-beta precursor protein (Homo sapiens) (UniProt P05067); assay: Inhibition of amyloid beta (1 to 42) aggregation (unknown origin) after 1 hr by thioflavin T fluorescence assay; in short: as §1

Amyloid-beta precursor protein (Homo sapiens), sequence (P05067 whole entry): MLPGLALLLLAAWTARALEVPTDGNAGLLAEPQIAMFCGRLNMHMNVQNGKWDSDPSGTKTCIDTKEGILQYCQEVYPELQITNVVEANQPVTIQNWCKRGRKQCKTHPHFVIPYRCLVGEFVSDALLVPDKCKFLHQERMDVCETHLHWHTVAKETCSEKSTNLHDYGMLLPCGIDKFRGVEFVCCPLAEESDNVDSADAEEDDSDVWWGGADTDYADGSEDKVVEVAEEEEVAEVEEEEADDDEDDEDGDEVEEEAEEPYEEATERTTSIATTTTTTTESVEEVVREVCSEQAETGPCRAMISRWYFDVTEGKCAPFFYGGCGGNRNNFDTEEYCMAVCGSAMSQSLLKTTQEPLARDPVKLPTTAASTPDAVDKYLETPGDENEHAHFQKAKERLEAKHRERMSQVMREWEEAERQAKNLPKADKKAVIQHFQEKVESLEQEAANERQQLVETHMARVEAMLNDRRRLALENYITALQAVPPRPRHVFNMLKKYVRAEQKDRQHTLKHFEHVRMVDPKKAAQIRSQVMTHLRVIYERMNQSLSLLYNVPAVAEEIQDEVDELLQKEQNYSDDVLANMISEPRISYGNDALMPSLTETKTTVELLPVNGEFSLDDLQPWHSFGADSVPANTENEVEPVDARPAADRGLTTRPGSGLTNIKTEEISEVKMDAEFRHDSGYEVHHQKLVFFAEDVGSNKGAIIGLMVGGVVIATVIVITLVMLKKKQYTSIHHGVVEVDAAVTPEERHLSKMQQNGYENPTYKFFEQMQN
Acetylcholinesterase, sequence (O42275 whole entry): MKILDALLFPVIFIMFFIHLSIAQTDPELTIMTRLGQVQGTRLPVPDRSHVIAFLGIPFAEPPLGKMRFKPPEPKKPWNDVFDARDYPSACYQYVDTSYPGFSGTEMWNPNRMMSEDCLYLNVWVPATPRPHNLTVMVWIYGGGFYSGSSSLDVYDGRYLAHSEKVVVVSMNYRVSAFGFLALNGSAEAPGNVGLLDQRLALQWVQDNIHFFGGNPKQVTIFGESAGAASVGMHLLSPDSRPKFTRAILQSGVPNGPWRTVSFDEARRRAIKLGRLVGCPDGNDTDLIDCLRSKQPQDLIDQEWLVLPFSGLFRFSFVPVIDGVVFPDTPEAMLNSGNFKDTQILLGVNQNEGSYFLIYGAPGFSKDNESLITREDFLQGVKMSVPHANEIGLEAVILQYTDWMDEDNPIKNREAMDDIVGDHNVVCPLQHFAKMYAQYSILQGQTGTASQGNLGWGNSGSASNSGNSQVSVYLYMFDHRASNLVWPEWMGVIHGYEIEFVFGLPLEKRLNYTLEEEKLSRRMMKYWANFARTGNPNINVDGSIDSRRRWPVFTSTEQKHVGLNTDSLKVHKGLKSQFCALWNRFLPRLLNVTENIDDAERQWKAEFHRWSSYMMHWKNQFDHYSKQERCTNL
Cholinesterase, sequence (P81908 whole entry): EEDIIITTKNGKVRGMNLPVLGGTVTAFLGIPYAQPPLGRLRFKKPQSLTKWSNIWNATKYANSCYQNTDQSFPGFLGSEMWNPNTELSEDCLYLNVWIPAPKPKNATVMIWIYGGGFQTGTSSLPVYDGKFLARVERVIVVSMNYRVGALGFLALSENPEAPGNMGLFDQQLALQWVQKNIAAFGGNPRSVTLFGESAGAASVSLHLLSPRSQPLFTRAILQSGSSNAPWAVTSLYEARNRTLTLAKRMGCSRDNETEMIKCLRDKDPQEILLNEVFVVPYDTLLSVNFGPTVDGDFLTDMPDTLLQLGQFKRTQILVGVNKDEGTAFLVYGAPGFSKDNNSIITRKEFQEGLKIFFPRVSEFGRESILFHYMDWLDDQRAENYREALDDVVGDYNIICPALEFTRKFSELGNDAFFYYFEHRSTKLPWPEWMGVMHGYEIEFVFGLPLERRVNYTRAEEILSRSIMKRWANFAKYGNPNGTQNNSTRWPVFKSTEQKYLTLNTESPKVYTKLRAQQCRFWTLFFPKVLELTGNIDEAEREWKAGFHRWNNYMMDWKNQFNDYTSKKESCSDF

inhibition [2] | inhibition [3] | Compound | IC50 (Acetylcholinesterase) | IC50 (Cholinesterase) | Ratio IC50 [1]
– | – | COc1ccc2c(c1)[nH]c1cccc(CNC(C)C)c12 | 50.8 µM | 10.1 µM | 5.03
– | – | CCN(C)Cc1cccc2oc3cc(OC)ccc3c12 | > 50 µM | – | –
inactive | Dose-dependent effect | COc1cc(/C=C/C(=O)CC(=O)/C=C/c2ccc(O)c(OC)c2)ccc1O | – | – | –
